From ChEMBL document CHEMBL1124493, “Synthesis and tumor uptake of 5-82Br- and 5-131I-labeled 5-halo-1-(2-fluoro-2-deoxy-beta-D-ribofuranosyl)uracils” (J Med Chem, 1989)
Blank lines part the entries; values can stand above or below the compound they belong to.

Legend:
Mus musculus [1] = experiment: Biodistribution of intravenously injected [131I]-labeled compound in skin of BDF1 female mice bearing subcutaneous Lewis lung carcinoma after 24 hours; format: ADME, organism-based, Zone of skin; settings: in vivo, iv
Method in brief: (§1)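 Female BDF1 mice with subcutaneous Lewis lung carcinoma given i.v. 0.5-1.8 μg of 131I-labeled nucleoside (55-110 kBq). Killed at set times. Tissues weighed wet and γ-counted. Radioactivity expressed as percent injected dose per gram wet tissue, mean ± SD of six animals.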

Mus musculus [2] = experiment: Biodistribution of intravenously injected [131I]-labeled compound in stomach of BDF1 female mice bearing subcutaneous Lewis lung carcinoma after 4 hours; format: ADME, organism-based; settings: in vivo, iv; method in brief: as §1
Mus musculus [3] = experiment: Biodistribution of intravenously injected [131I]-labeled compound in tumor of BDF1 female mice bearing subcutaneous Lewis lung carcinoma after 0.25 hours; format: ADME, organism-based; settings: in vivo, iv; method in brief: as §1
Mus musculus [4] = experiment: Biodistribution of intravenously injected [131I]-labeled compound in lung of BDF1 female mice bearing subcutaneous Lewis lung carcinoma after 24 hours; format: ADME, organism-based; settings: in vivo, iv
Method in brief: (§2)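 Female BDF1 mice bearing subcutaneous Lewis lung carcinoma received a single intravenous dose of 0.5-1.8 μg of the 131I-labeled nucleoside (55-110 kBq). They were sacrificed at set times, and tissues were weighed wet and γ-counted. Activity is expressed as percent of injected dose per gram of wet tissue, given as mean ± standard deviation for six animals.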

Mus musculus [5] = experiment: Biodistribution of intravenously injected [131I]-labeled compound in tumor of BDF1 female mice bearing subcutaneous Lewis lung carcinoma after 24 hours; format: ADME, organism-based; settings: in vivo, iv; method in brief: as §1
Mus musculus [6] = experiment: Biodistribution of intravenously injected [131I]-labeled compound in muscle of BDF1 female mice bearing subcutaneous Lewis lung carcinoma after 24 hours; format: ADME, organism-based, Muscle tissue; settings: in vivo, iv; method in brief: as §1
Mus musculus [7] = experiment: Biodistribution of intravenously injected [131I]-labeled compound in tumor of BDF1 female mice bearing subcutaneous Lewis lung carcinoma after 4 hr; format: ADME, organism-based; settings: in vivo, iv; method in brief: as §1
Mus musculus [8] = species: Mus musculus; experiment: Urinary iodide observed in BDF1 female mice bearing lewis lung tumor after 2-3 hr of injected [131I]-compound; format: functional, tissue-based; settings: Urine
Mus musculus [9] = experiment: Biodistribution of intravenously injected [131I]-labeled compound in blood of BDF1 female mice bearing subcutaneous Lewis lung carcinoma after 8 hours; format: ADME, organism-based; settings: in vivo, iv; method in brief: as §2
Mus musculus [10] = experiment: Biodistribution of intravenously injected [131I]-labeled compound in liver of BDF1 female mice bearing subcutaneous Lewis lung carcinoma after 0.50 hours; format: ADME, organism-based; settings: in vivo, iv, 0.5 h; method in brief: as §2
Mus musculus [11] = experiment: Biodistribution of intravenously injected [131I]-labeled compound in stomach of BDF1 female mice bearing subcutaneous Lewis lung carcinoma after 24 hours; format: ADME, organism-based; settings: in vivo, iv; method in brief: as §1
Mus musculus [12] = experiment: Biodistribution of intravenously injected [131I]-labeled compound in tumor of BDF1 female mice bearing subcutaneous Lewis lung carcinoma after 0.50 hours; format: ADME, organism-based; settings: in vivo, iv, 0.5 h; method in brief: as §1
Mus musculus [13] = experiment: Biodistribution of intravenously injected [82Br]-labeled compound in blood of BDF1 female mice bearing subcutaneous Lewis lung carcinoma after 4 hours; format: ADME, organism-based; settings: in vivo, iv, in the assay text read “[131I]-labeled” for “[82Br]-labeled”
Mus musculus [14] = experiment: Biodistribution of intravenously injected [131I]-labeled compound in stomach of BDF1 female mice bearing subcutaneous Lewis lung carcinoma after 0.25 hours; format: ADME, organism-based; settings: in vivo, iv; method in brief: as §1
Mus musculus [15] = experiment: Biodistribution of intravenously injected [131I]-labeled compound in tumor of BDF1 female mice bearing subcutaneous Lewis lung carcinoma after 1 hours; format: ADME, organism-based; settings: in vivo, iv; method in brief: as §1
Mus musculus [16] = experiment: Biodistribution of intravenously injected [131I]-labeled compound in heart of BDF1 female mice bearing subcutaneous Lewis lung carcinoma after 1 hours; format: ADME, organism-based; settings: in vivo, iv; method in brief: as §2
Mus musculus [17] = experiment: Biodistribution of intravenously injected [131I]-labeled compound in blood of BDF1 female mice bearing subcutaneous Lewis lung carcinoma after 2 hours; format: ADME, organism-based; settings: in vivo, iv; method in brief: as §2
Mus musculus [18] = experiment: Biodistribution of intravenously injected [131I]-labeled compound in muscle of BDF1 female mice bearing subcutaneous Lewis lung carcinoma after 0.25 hours; format: ADME, organism-based, Muscle tissue; settings: in vivo, iv; method in brief: as §2
Mus musculus [19] = experiment: Biodistribution of intravenously injected [82Br]-labeled compound in bone of BDF1 female mice bearing subcutaneous Lewis lung carcinoma after 0.5 hours; format: ADME, organism-based, Bone element; settings: in vivo, iv
Method in brief: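 82Br-labeled nucleoside given intravenously to female BDF1 mice bearing subcutaneous Lewis lung carcinoma, at 47-130 μg carrying 20-60 kBq. Mice sacrificed at each time point. Wet-weighed tissues γ-counted. Values are percent injected dose per gram wet tissue, mean ± SD, n = 6.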

Mus musculus [20] = experiment: Biodistribution of intravenously injected [82Br]-labeled compound in kidney of BDF1 female mice bearing subcutaneous Lewis lung carcinoma after 4 hours; format: ADME, organism-based; settings: in vivo, iv
Method in brief: (§3)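 Female BDF1 mice with subcutaneous Lewis lung carcinoma given an iv injection of [82Br]-labelled nucleoside, 47-130 μg carrying 20-60 kBq 82Br. Tissues were excised, weighed wet and γ-counted. Values are percent injected dose per gram of wet tissue, mean ± standard deviation of six animals, with organ-to-tumour ratios derived.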

Mus musculus [21] = experiment: Biodistribution of intravenously injected [82Br]-labeled compound in lung of BDF1 female mice bearing subcutaneous Lewis lung carcinoma after 4 hours; format: ADME, organism-based; settings: in vivo, iv; method in brief: as §3
Mus musculus [22] = experiment: Biodistribution of intravenously injected [82Br]-labeled compound in liver of BDF1 female mice bearing subcutaneous Lewis lung carcinoma after 0.50 hours; format: ADME, organism-based; settings: in vivo, iv, 0.5 h; method in brief: as §3
Mus musculus [23] = experiment: Biodistribution of intravenously injected [82Br]-labeled compound in kidney of BDF1 female mice bearing subcutaneous Lewis lung carcinoma after 24 hours; format: ADME, organism-based; settings: in vivo, iv; method in brief: as §3
Mus musculus [24] = experiment: Biodistribution of intravenously injected [82Br]-labeled compound in gut of BDF1 female mice bearing subcutaneous Lewis lung carcinoma after 2 hours; format: ADME, organism-based; settings: in vivo, iv; method in brief: as §3
Mus musculus [25] = experiment: Biodistribution of intravenously injected [82Br]-labeled compound in stomach of BDF1 female mice bearing subcutaneous Lewis lung carcinoma after 0.50 hours; format: ADME, organism-based; settings: in vivo, iv, 0.5 h
Mus musculus [26] = experiment: Biodistribution of intravenously injected [82Br]-labeled compound in spleen of BDF1 female mice bearing subcutaneous Lewis lung carcinoma after 4 hours; format: ADME, organism-based; settings: in vivo, iv
Mus musculus [27] = experiment: Biodistribution of intravenously injected [82Br]-labeled compound in heart of BDF1 female mice bearing subcutaneous Lewis lung carcinoma after 8 hours; format: ADME, organism-based; settings: in vivo, iv; method in brief: as §3
Mus musculus [28] = experiment: Biodistribution of intravenously injected [82Br]-labeled compound in lung of BDF1 female mice bearing subcutaneous Lewis lung carcinoma after 2 hours; format: ADME, organism-based; settings: in vivo, iv; method in brief: as §3
Mus musculus [29] = experiment: Biodistribution of intravenously injected [82Br]-labeled compound in skin of BDF1 female mice bearing subcutaneous Lewis lung carcinoma after 4 hours; format: ADME, organism-based, Zone of skin; settings: in vivo, iv; method in brief: as §3
Mus musculus [30] = experiment: Biodistribution of intravenously injected [82Br]-labeled compound in muscle of BDF1 female mice bearing subcutaneous Lewis lung carcinoma after 8 hours; format: ADME, organism-based, Muscle tissue; settings: in vivo, iv; method in brief: as §3
Mus musculus [31] = experiment: Biodistribution of intravenously injected [82Br]-labeled compound in spleen of BDF1 female mice bearing subcutaneous Lewis lung carcinoma after 0.50 hours; format: ADME, organism-based; settings: in vivo, iv, 0.5 h; method in brief: as §3
Mus musculus [32] = experiment: Biodistribution of intravenously injected [82Br]-labeled compound in skin of BDF1 female mice bearing subcutaneous Lewis lung carcinoma after 8 hours; format: ADME, organism-based, Zone of skin; settings: in vivo, iv; method in brief: as §3

- Injected dose/g (Mus musculus [1]): 0.1%
- Injected dose/g (Mus musculus [2]): 5.7%
- Injected dose/g (Mus musculus [3]): 4.9%
- Injected dose/g (Mus musculus [4]): 0.1%
- Injected dose/g (Mus musculus [5]): 0.08%
- Injected dose/g (Mus musculus [6]): 0.03%
- Injected dose/g (Mus musculus [7]): 3.3%
- Injected dose/g (Mus musculus [9]): 4.1%
- Injected dose/g (Mus musculus [10]): 4.6%
- Injected dose/g (Mus musculus [11]): 0.21%
- Injected dose/g (Mus musculus [12]): 3.7%
- Injected dose/g (Mus musculus [13]): 8.5%
- Injected dose/g (Mus musculus [14]): 3.7%
- Injected dose/g (Mus musculus [15]): 4.1%
- Injected dose/g (Mus musculus [16]): 5.8%
- Injected dose/g (Mus musculus [17]): 8.9%
- Injected dose/g (Mus musculus [18]): 2.5%
Structure (SMILES): O=c1[nH]c(=O)n([C@@H]2O[C@H](CO)[C@@H](O)[C@H]2F)cc1I
- Radioactive constituents (Mus musculus [8]): 13.7%

- Injected dose/g (Mus musculus [19]): 0.3%
- Injected dose/g (Mus musculus [20]): 0.48%
- Injected dose/g (Mus musculus [21]): 0.38%
- Injected dose/g (Mus musculus [22]): 0.65%
- Injected dose/g (Mus musculus [23]): 0.36%
- Injected dose/g (Mus musculus [24]): 0.41%
- Injected dose/g (Mus musculus [25]): 0.79%
- Injected dose/g (Mus musculus [26]): 0.28%
- Injected dose/g (Mus musculus [27]): 0.45%
- Injected dose/g (Mus musculus [28]): 0.54%
- Injected dose/g (Mus musculus [29]): 0.31%
- Injected dose/g (Mus musculus [30]): 0.14%
- Injected dose/g (Mus musculus [31]): 0.59%
- Injected dose/g (Mus musculus [32]): 0.34%
Structure (SMILES): O=c1[nH]c(=O)n([C@H]2O[C@@H](CO)[C@H](O)[C@H]2F)cc1Br
